Data published in paper PMC12714840 (Nature Communications, 2025).

Assays:
Human GPR99 (wild-type) = Human GPR99 (wild-type) (Homo sapiens, UniProt Q96P68); assay: IP-one accumulation assay, wild-type receptor; assay type: cell-based; conditions: WT
GPR99/OXGR1 K32A = GPR99/OXGR1 K32A (Homo sapiens, UniProt Q96P68, K32A); assay: IP-one accumulation assay, K32A mutant; assay type: cell-based; conditions: K32A vs WT; oxoglutarate stimulation
GPR99/OXGR1 Y92A = GPR99/OXGR1 Y92A (Homo sapiens, UniProt Q96P68, Y92A); assay: IP-one accumulation assay, Y92A mutant; assay type: cell-based; conditions: Y92A vs WT; oxoglutarate stimulation
GPR99/OXGR1 C141A = GPR99/OXGR1 C141A (Homo sapiens, UniProt Q96P68, C141A); assay: IP-one accumulation assay, C141A mutant; assay type: cell-based; conditions: C141A vs WT
GPR99/OXGR1 R148A = GPR99/OXGR1 R148A (Homo sapiens, UniProt Q96P68, R148A); assay: IP-one accumulation assay, R148A mutant; assay type: cell-based; conditions: R148A vs WT
Human GPR99 (WT) = Human GPR99 (WT) (Homo sapiens, UniProt Q96P68); assay: cAMP inhibition assay; assay type: cell-based
Procedure, shortened: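 HeLa cells transiently expressing human GPR99 for 24 h, pretreated 12 h at 37 °C with 250 ng/mL PTX or vehicle. Cells harvested in HBSS with 5 mM HEPES, 0.1% BSA and 0.5 mM IBMX, then stimulated 30 min with varying ligand concentrations plus 2.5 μM forskolin. cAMP read by LANCE Ultra kit. Data are % of maximal response, mean ± SEM, ≥3 independent experiments; EC50 from three-parameter curve fit.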

GPR99 = GPR99 (Homo sapiens, UniProt Q96P68); conditions: GPR99 recognition of oxoglutarate; cited from earlier work
GPR99/OXGR1 = GPR99/OXGR1 (Homo sapiens, UniProt Q96P68); conditions: oxoglutarate for GPR99/OXGR1; no reference given; cited from earlier work
[1] = 250 ng/mL PTX pretreatment 12 h

Compound | IP1 accumulation (PLC pathway downstream of Gq) (Human GPR99 (wild-type); HeLa) | increase in EC50 (IP1 accumulation) (GPR99/OXGR1 K32A) | maximum response (Emax), IP1 accumulation (GPR99/OXGR1 K32A) | increase in EC50 (IP1 accumulation) (GPR99/OXGR1 Y92A) | maximum response (Emax), IP1 accumulation (GPR99/OXGR1 Y92A) | effect of alanine substitution on oxoglutarate-induced receptor activation (IP1) (GPR99/OXGR1 C141A) | effect of alanine substitution on oxoglutarate-induced receptor activation (IP1) (GPR99/OXGR1 R148A) | cAMP reduction downstream of Gi coupling (Human GPR99 (WT); HeLa, 2.5 μM forskolin) | EC50 (GPR99) | affinity (Kd) (GPR99/OXGR1) | effect on LTE4-induced IP1 accumulation (Human GPR99 (wild-type); [1]) | effect on cAMP response elicited by LTE4 (Human GPR99 (WT); [1])
O=C(O)CCC(=O)C(=O)O [oxoglutarate, 2-oxoglutarate] | increased IP1 accumulation | more than 100 fold | remained unchanged | more than 100 fold | remained unchanged | little effect | little effect | failed to stimulate cAMP reduction | ~200 µM | hundreds of micromolar | – | –
pertussis toxin [PTX] | – | – | – | – | – | – | – | – | – | – | without affecting IP1 accumulation | abrogated
